The values that follow come from ChEMBL document CHEMBL1629475, “Synthesis of new chalcone derivatives containing a rhodanine-3-acetic acid moiety with potential anti-bacterial activity” (2010).

≈ marks a conversion by molar mass, not a printed value. Calls of active or inactive are those of the source. The rule behind the calls is not given here. Bounds are passed on as bounds.

Assay [1] deals with Staphylococcus aureus. Description: Antibacterial activity against Staphylococcus aureus RN 4220 at 64 ug/ml. The format is functional, organism-based.
Assay [2] relates to Staphylococcus aureus. Briefly: Antibacterial activity against Staphylococcus aureus KCTC 503 at 64 ug/ml. Format: functional, organism-based.
For assay [3], the system named is Staphylococcus aureus. Briefly: Antibacterial activity against Staphylococcus aureus KCTC 209 at 64 ug/ml. The format is functional, organism-based.
For assay [4], the system named is Streptococcus mutans. Briefly: Antibacterial activity against Streptococcus mutans KCTC 3065 at 64 ug/ml. The format is functional, organism-based.
The test system of assay [5] is Streptococcus mutans. Description: Antibacterial activity against Streptococcus mutans KCTC 3289 at 64 ug/ml. Format: functional, organism-based.
Assay [6] deals with Staphylococcus aureus. Briefly: Antibacterial activity against Staphylococcus aureus RN 4220 after 20 hrs by twofold serial dilution technique. The note with it: RN 4220, 20 h. Format: functional. The procedure, abridged:
(§1)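 Inoculum was 10⁵ CFU/mL. MIC was read after 20 h at 37 °C. The MRSA and QRSA strains were multidrug-resistant clinical isolates. Oxacillin and norfloxacin served as positive controls.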

The test system of assay [7] is Staphylococcus aureus. Description: Antibacterial activity against Staphylococcus aureus KCTC 503 after 20 hrs by twofold serial dilution technique. The format is functional. The note with it: KCTC 503, 20 h. The procedure, abridged:
as §1

The subject of assay [8] is Staphylococcus aureus. Briefly: Antibacterial activity against Staphylococcus aureus KCTC 209 after 20 hrs by twofold serial dilution technique. Format: functional. The note with it: KCTC 209, 20 h. The procedure, abridged:
as §1

Assay [9] deals with Streptococcus mutans. Description: Antibacterial activity against Streptococcus mutans KCTC 3065 after 20 hrs by twofold serial dilution technique. The format is functional. The note with it: KCTC 3065, 20 h. The procedure, abridged: (§2)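 Inoculum was 10⁵ CFU/mL, and MIC was read after incubation at 37 °C for 20 h. Oxacillin and norfloxacin were the positive controls.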
For assay [10], the system named is Streptococcus mutans. Description: Antibacterial activity against Streptococcus mutans KCTC 3289 after 20 hrs by twofold serial dilution technique. Format: functional. To be noted: KCTC 3289, 20 h. The procedure, abridged: as §2
Assay [11] has as its system Escherichia coli. Briefly: Antibacterial activity against Escherichia coli 1924 after 20 hrs by twofold serial dilution technique. Format: functional. To be noted: Escherichia coli, 1924, 20 h. The procedure, abridged: as §1
Assay [12] relates to Escherichia coli. Description: Antibacterial activity against Escherichia coli 1356 after 20 hrs by twofold serial dilution technique. The format is functional. The note with it: Escherichia coli, 1356, 20 h. The procedure, abridged: as §1
Assay [13] has as its system Escherichia coli. Description: Antibacterial activity against Escherichia coli 1356 at 64 ug/ml. The format is functional, organism-based.
In assay [14] the test system is Escherichia coli. Briefly: Antibacterial activity against Escherichia coli 1924 at 64 ug/ml. Format: functional, organism-based.
Assay [15] relates to Staphylococcus aureus. Briefly: Antibacterial activity against Staphylococcus aureus MRSA CCARM 3167 after 20 hrs by twofold serial dilution technique. Format: functional. To be noted: MRSA CCARM 3167, 20 h. The procedure, abridged: as §1
Assay [16] concerns Staphylococcus aureus. Briefly: Antibacterial activity against Staphylococcus aureus MRSA CCARM 3506 after 20 hrs by twofold serial dilution technique. The format is functional. To be noted: MRSA CCARM 3506, 20 h. The procedure, abridged:
as §1

The subject of assay [17] is Staphylococcus aureus. Description: Antibacterial activity against Staphylococcus aureus QRSA CCARM 3505 after 20 hrs by twofold serial dilution technique. The note with it: QRSA CCARM 3505, 20 h. The format is functional. The procedure, abridged: as §1
In assay [18] the test system is Staphylococcus aureus. Briefly: Antibacterial activity against Staphylococcus aureus QRSA CCARM 3519 after 20 hrs by twofold serial dilution technique. Format: functional. The note with it: QRSA CCARM 3519, 20 h. The procedure, abridged: as §1

In general, MIC refers to the lowest concentration that inhibits growth of the organism. A high value points to a need for much substance. Turning to `O=C(O)CN1C(=O)CSC1=S` [RHODANINE-3-ACETIC ACID], the result with Staphylococcus aureus [1], in the assay on Staphylococcus aureus [2], with Staphylococcus aureus [3], in the assay on Streptococcus mutans [4], in the assay on Streptococcus mutans [5] and in the assay with Escherichia coli [13] was inactive. In the assay on Escherichia coli [14], the result was inactive. Moreover, the minimum inhibitory concentration (MIC) in the assay on Staphylococcus aureus [6], against Staphylococcus aureus [7], against Staphylococcus aureus [8], with Streptococcus mutans [9], against Streptococcus mutans [10] and against Escherichia coli [11] was more than 64 µg/mL each time. The minimum inhibitory concentration (MIC) in the assay with Escherichia coli [12] was more than 64 µg/mL.
As to `O=C(O)CN1C(=O)/C(=C\c2ccc(/C=C/C(=O)c3ccccc3Br)cc2)SC1=S`, the outcome in the assay with Staphylococcus aureus [1], with Staphylococcus aureus [2], in the assay with Staphylococcus aureus [3], in the assay on Streptococcus mutans [4], with Streptococcus mutans [5] and in the assay on Escherichia coli [13] was inactive. In addition, the result in the assay on Escherichia coli [14] was inactive. The minimum inhibitory concentration (MIC) against Staphylococcus aureus [6], against Staphylococcus aureus [7], against Staphylococcus aureus [8], against Streptococcus mutans [9], in the assay on Streptococcus mutans [10] and in the assay on Escherichia coli [11] was more than 64 µg/mL throughout. In the assay with Escherichia coli [12], this molecule yielded an MIC of more than 64 µg/mL.
On to `O=C(O)CN1C(=O)/C(=C\c2ccc(/C=C/C(=O)c3ccccc3F)cc2)SC1=S`, for which the result in the assay with Staphylococcus aureus [1], in the assay on Staphylococcus aureus [2], in the assay with Staphylococcus aureus [3], in the assay on Streptococcus mutans [4], with Streptococcus mutans [5] and with Escherichia coli [13] was inactive. Moreover, in the assay with Escherichia coli [14], the result was inactive. Besides, the minimal inhibitory concentration (MIC) against Staphylococcus aureus [6], with Staphylococcus aureus [7], in the assay with Staphylococcus aureus [8], with Streptococcus mutans [9], with Streptococcus mutans [10] and with Escherichia coli [11] was more than 64 µg/mL throughout. This molecule returned a minimum inhibitory concentration (MIC) against Escherichia coli [12] of more than 64 µg/mL.
Turning to `O=C(O)CN1C(=O)/C(=C\c2ccc(/C=C/C(=O)c3ccc(F)cc3)cc2)SC1=S`, the minimum inhibitory concentration (MIC) with Staphylococcus aureus [6] was 4 µg/mL (≈ 9.36 µM); against Staphylococcus aureus [7] it was 4 µg/mL (≈ 9.36 µM); against Staphylococcus aureus [8] it was 4 µg/mL (≈ 9.36 µM); with Streptococcus mutans [9] it was 4 µg/mL (≈ 9.36 µM); in the assay on Streptococcus mutans [10], 4 µg/mL (≈ 9.36 µM); in the assay with Escherichia coli [11], more than 64 µg/mL. The minimum inhibitory concentration (MIC) against Escherichia coli [12] was more than 64 µg/mL; against Staphylococcus aureus [15], 4 µg/mL (≈ 9.36 µM); in the assay with Staphylococcus aureus [16], 4 µg/mL (≈ 9.36 µM); in the assay on Staphylococcus aureus [17], 4 µg/mL (≈ 9.36 µM); in the assay with Staphylococcus aureus [18] it was 4 µg/mL (≈ 9.36 µM). Moreover, the outcome in the assay with Escherichia coli [13] and in the assay on Escherichia coli [14] was inactive.
`O=C(O)CN1C(=O)/C(=C\c2ccc(/C=C/C(=O)c3ccc(Br)cc3)cc2)SC1=S`: the MIC in the assay with Staphylococcus aureus [6] was 4 µg/mL (≈ 8.19 µM); in the assay with Staphylococcus aureus [7], 4 µg/mL (≈ 8.19 µM); in the assay on Staphylococcus aureus [8], 4 µg/mL (≈ 8.19 µM); in the assay with Streptococcus mutans [9] it was 4 µg/mL (≈ 8.19 µM); against Streptococcus mutans [10], 4 µg/mL (≈ 8.19 µM); against Escherichia coli [11], more than 64 µg/mL. Moreover, the MIC against Escherichia coli [12] is more than 64 µg/mL; in the assay with Staphylococcus aureus [15], 4 µg/mL (≈ 8.19 µM); with Staphylococcus aureus [16] it was 4 µg/mL (≈ 8.19 µM); with Staphylococcus aureus [17], 4 µg/mL (≈ 8.19 µM); with Staphylococcus aureus [18], 4 µg/mL (≈ 8.19 µM). Further, the result in the assay with Escherichia coli [13] and with Escherichia coli [14] was inactive.
Regarding `O=C(O)CN1C(=O)/C(=C\c2ccc(/C=C/C(=O)c3ccccc3Cl)cc2)SC1=S`, the result in the assay with Staphylococcus aureus [1], in the assay on Staphylococcus aureus [2], with Staphylococcus aureus [3], in the assay on Streptococcus mutans [4], with Streptococcus mutans [5] and with Escherichia coli [13] was inactive. Besides, in the assay on Escherichia coli [14], the outcome was inactive. In addition, the minimal inhibitory concentration (MIC) in the assay with Staphylococcus aureus [6], in the assay on Staphylococcus aureus [7], with Staphylococcus aureus [8], in the assay with Streptococcus mutans [9], against Streptococcus mutans [10] and in the assay with Escherichia coli [11] was more than 64 µg/mL throughout. The MIC against Escherichia coli [12] is more than 64 µg/mL.
